This note sets out measurements from ChEMBL document CHEMBL3797186, “Single Residue Substitutions That Confer Voltage-Gated Sodium Ion Channel Subtype Selectivity in the NaV1.7 Inhibitory Peptide GpTx-1” (J Med Chem, 2016).

Positions of bridges follow the written chain, without caps; N, C: chain ends. Residues, ends and D or L forms follow the SMILES beside them. Bounds are passed on as bounds.

Assay [1] deals with Sodium channel protein type 9 subunit alpha (Homo sapiens, UniProt Q15858). The assay can be described thus: Inhibition of human Nav1.7 expressed in HEK293 cells assessed as inward peak current by ion-works quattro patch clamp electrophysiology method. It counts as cell-based. Background: The patch-clamp technique gives a direct electrical read-out from membranes.
Sodium channel protein type 9 subunit alpha, sequence (Q15858 whole entry): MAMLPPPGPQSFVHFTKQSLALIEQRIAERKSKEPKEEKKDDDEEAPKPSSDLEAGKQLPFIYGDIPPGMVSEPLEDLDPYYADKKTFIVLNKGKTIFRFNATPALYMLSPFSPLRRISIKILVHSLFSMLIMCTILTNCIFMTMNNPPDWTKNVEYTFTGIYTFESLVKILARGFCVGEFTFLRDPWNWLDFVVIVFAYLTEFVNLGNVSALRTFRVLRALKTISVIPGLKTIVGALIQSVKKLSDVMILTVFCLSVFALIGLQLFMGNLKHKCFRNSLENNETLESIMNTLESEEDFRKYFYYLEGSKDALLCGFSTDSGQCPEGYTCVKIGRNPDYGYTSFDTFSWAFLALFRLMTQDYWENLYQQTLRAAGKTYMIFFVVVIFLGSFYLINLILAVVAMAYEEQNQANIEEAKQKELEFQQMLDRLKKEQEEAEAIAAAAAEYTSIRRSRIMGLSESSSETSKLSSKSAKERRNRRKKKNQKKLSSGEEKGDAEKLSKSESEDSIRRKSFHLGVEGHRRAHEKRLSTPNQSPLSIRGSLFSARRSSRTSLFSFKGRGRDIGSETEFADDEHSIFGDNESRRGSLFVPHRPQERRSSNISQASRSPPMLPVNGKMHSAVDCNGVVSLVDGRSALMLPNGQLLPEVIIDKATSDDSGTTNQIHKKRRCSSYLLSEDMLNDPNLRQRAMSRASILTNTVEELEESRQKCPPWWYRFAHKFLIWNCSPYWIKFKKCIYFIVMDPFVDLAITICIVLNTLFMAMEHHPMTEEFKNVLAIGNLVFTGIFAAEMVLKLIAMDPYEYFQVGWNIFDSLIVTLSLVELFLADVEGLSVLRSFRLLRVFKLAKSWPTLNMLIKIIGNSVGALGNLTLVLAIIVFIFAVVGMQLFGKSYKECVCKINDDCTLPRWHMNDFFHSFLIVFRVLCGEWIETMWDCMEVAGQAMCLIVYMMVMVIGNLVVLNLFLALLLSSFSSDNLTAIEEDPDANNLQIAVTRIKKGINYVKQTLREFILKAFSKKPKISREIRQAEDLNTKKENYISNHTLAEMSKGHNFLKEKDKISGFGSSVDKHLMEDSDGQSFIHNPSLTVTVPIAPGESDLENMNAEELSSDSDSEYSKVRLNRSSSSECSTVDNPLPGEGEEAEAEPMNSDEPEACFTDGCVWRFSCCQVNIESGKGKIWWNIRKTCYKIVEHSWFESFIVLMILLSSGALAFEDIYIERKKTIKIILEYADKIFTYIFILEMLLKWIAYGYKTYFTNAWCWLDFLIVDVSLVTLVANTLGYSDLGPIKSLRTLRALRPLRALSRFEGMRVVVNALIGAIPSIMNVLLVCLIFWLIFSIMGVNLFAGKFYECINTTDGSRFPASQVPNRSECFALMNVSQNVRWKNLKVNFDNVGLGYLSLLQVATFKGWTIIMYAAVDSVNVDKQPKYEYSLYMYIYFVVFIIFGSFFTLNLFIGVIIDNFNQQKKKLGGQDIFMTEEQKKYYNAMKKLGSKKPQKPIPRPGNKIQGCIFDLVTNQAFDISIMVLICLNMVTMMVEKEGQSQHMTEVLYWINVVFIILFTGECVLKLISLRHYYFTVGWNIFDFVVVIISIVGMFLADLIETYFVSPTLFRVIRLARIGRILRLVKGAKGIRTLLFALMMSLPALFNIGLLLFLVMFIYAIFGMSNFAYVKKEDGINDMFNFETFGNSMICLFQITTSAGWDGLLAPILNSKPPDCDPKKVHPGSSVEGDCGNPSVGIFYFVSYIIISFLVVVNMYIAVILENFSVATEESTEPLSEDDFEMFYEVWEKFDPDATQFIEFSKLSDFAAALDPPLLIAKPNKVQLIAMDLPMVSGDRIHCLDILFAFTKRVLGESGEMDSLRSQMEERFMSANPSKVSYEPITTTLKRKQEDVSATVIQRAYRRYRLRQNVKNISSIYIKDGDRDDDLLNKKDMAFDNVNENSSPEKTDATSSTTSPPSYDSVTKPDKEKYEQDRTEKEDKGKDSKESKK
The target of assay [2] is Sodium channel protein type 5 subunit alpha (Homo sapiens, UniProt Q14524). As to the kind of experiment: Inhibition of human Nav1.5 expressed in HEK293 cells assessed as inward peak current by ion-works quattro patch clamp electrophysiology method. In kind it is cell-based. Summed up: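 Stable HEK293 line expressing human NaV1.5, recorded by population patch clamp on the IonWorks Quattro.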
Sodium channel protein type 5 subunit alpha, sequence (Q14524 whole entry): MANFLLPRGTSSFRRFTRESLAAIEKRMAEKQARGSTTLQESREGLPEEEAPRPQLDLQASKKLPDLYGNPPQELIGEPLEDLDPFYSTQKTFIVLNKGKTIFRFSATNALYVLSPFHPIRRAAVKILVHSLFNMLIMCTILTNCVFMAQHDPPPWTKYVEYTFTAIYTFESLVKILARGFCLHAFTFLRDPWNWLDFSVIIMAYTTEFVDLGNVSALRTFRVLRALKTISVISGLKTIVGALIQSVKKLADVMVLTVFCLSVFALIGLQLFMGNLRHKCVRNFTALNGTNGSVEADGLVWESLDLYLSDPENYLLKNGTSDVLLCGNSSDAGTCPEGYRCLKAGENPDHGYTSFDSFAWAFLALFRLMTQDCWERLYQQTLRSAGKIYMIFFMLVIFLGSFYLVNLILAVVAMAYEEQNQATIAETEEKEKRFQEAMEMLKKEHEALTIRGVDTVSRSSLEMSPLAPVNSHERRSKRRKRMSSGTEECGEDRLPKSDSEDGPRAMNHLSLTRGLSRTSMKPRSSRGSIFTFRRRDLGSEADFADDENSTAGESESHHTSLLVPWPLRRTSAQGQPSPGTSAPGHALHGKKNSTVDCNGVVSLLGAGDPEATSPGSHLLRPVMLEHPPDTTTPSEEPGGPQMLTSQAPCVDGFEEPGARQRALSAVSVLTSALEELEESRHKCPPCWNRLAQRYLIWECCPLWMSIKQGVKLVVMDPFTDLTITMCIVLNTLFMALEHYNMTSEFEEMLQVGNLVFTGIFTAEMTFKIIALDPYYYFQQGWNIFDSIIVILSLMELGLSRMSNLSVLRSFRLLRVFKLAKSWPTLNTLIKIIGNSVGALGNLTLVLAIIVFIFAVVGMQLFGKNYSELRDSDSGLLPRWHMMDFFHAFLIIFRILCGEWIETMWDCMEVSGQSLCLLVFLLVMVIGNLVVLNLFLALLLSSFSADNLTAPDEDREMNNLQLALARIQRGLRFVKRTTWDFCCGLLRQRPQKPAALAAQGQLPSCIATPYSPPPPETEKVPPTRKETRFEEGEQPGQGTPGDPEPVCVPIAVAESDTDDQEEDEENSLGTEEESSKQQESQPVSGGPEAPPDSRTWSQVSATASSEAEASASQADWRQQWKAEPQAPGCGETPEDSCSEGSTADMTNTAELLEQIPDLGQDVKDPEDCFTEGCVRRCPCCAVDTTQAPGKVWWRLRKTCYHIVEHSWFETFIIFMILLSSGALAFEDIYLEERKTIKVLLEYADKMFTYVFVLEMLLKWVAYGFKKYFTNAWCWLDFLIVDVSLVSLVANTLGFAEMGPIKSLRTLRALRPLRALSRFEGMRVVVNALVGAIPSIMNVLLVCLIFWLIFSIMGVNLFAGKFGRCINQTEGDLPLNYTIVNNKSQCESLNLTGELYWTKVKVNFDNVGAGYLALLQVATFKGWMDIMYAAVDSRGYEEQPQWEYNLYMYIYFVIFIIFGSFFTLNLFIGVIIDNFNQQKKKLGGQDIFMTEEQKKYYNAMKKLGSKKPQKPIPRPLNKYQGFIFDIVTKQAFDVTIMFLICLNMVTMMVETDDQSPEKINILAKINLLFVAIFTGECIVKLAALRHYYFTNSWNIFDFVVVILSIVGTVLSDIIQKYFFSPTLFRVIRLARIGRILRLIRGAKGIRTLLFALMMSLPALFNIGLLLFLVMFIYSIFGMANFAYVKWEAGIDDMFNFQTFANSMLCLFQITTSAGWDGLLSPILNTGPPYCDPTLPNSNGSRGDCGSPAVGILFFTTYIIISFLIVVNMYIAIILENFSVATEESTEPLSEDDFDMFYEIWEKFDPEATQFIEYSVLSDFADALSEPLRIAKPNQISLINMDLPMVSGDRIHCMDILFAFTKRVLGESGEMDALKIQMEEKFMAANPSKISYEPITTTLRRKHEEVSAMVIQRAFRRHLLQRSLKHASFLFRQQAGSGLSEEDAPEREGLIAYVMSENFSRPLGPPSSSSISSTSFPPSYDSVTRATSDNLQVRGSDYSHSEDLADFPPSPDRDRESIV

Usually IC50 stands for the concentration that gives 50% inhibition. Regarding `CC[C@H](C)[C@@H]1NC(=O)[C@@H]2CSSC[C@@H]3NC(=O)[C@H](C(C)C)NC(=O)[C@H](CC(C)C)NC(=O)[C@H](CC(N)=O)NC(=O)[C@@H]4CCCN4C(=O)[C@H](CCCNC(=N)N)NC(=O)[C@H](CSSC[C@H](NC(=O)[C@@H](N)CC(=O)O)C(=O)N[C@@H](CC(C)C)C(=O)NCC(=O)N[C@@H](Cc4ccccc4)C(=O)N[C@@H](CCSC)C(=O)N[C@@H](CCCCN)C(=O)N[C@@H](CCCCN)C(=O)N2)NC(=O)[C@H](CSSC[C@@H](C(=O)N[C@@H](CCCCN)C(=O)N[C@@H](Cc2ccc(O)cc2)C(=O)N[C@H](C(=O)N[C@@H](Cc2ccccc2)C(N)=O)C(C)C)NC(=O)[C@H](Cc2c[nH]c4ccccc24)NC(=O)[C@H](CCCCN)NC(=O)[C@H](Cc2c[nH]cn2)NC(=O)[C@H]([C@@H](C)O)NC(=O)[C@H](CCCNC(=N)N)NC(=O)[C@H](CO)NC3=O)NC(=O)[C@H](CCCCN)NC(=O)[C@H](CC(=O)O)NC(=O)[C@H](CC(N)=O)NC(=O)[C@H](CC(=O)O)NC(=O)[C@@H]2CCCN2C1=O` (H-DCLGFMKKCIPDNDKCCRPNLVCSRTHKWCKYVF-NH2; disulfide 2-17, 9-23, 16-30), the concentration for half-maximal inhibition (IC50) is 540 nM in assay [1] and over 5000 nM in assay [2].

As to `CC[C@H](C)[C@@H]1NC(=O)[C@@H]2CSSC[C@@H]3NC(=O)[C@H](C(C)C)NC(=O)[C@H](CC(C)C)NC(=O)[C@H](CC(N)=O)NC(=O)[C@@H]4CCCN4C(=O)[C@H](CCCNC(=N)N)NC(=O)[C@H](CSSC[C@H](NC(=O)[C@@H](N)CC(=O)O)C(=O)N[C@@H](CC(C)C)C(=O)NCC(=O)N[C@@H](Cc4ccccc4)C(=O)N[C@@H](CCSC)C(=O)N[C@@H](CCCNC(=N)N)C(=O)N[C@@H](CCCCN)C(=O)N2)NC(=O)[C@H](CSSC[C@@H](C(=O)N[C@@H](CCCCN)C(=O)N[C@@H](Cc2ccc(O)cc2)C(=O)N[C@H](C(=O)N[C@@H](Cc2ccccc2)C(N)=O)C(C)C)NC(=O)[C@H](Cc2c[nH]c4ccccc24)NC(=O)[C@H](CCCCN)NC(=O)[C@H](Cc2cnc[nH]2)NC(=O)[C@H]([C@@H](C)O)NC(=O)[C@H](CCCNC(=N)N)NC(=O)[C@H](CO)NC3=O)NC(=O)[C@H](CCCCN)NC(=O)[C@H](CC(=O)O)NC(=O)[C@H](CCC(=O)O)NC(=O)[C@H](CC(=O)O)NC(=O)[C@@H]2CCCN2C1=O` (H-DCLGFMRKCIPDEDKCCRPNLVCSRTHKWCKYVF-NH2; disulfide 2-17, 9-23, 16-30), the half-maximal inhibitory concentration (IC50) is 280 nM in assay [1] and over 5000 nM in assay [2].

For the compound `CC[C@H](C)[C@@H]1NC(=O)[C@@H]2CSSC[C@@H]3NC(=O)[C@H](C(C)C)NC(=O)[C@H](CC(C)C)NC(=O)[C@H](CCC(=O)O)NC(=O)[C@@H]4CCCN4C(=O)[C@H](CCCNC(=N)N)NC(=O)[C@H](CSSC[C@H](NC(=O)[C@@H](N)CC(=O)O)C(=O)N[C@@H](CC(C)C)C(=O)NCC(=O)N[C@@H](Cc4ccccc4)C(=O)N[C@@H](CCSC)C(=O)N[C@@H](CCCNC(=N)N)C(=O)N[C@@H](CCCCN)C(=O)N2)NC(=O)[C@H](CSSC[C@@H](C(=O)N[C@@H](CCCCN)C(=O)N[C@@H](Cc2ccc(O)cc2)C(=O)N[C@H](C(=O)N[C@@H](Cc2ccccc2)C(N)=O)C(C)C)NC(=O)[C@H](Cc2c[nH]c4ccccc24)NC(=O)[C@H](CCCCN)NC(=O)[C@H](Cc2cnc[nH]2)NC(=O)[C@H]([C@@H](C)O)NC(=O)[C@H](CCCNC(=N)N)NC(=O)[C@H](CO)NC3=O)NC(=O)[C@H](CCCCN)NC(=O)[C@H](CC(=O)O)NC(=O)[C@H](CC(N)=O)NC(=O)[C@H](CC(=O)O)NC(=O)[C@@H]2CCCN2C1=O` (H-DCLGFMRKCIPDNDKCCRPELVCSRTHKWCKYVF-NH2; disulfide 2-17, 9-23, 16-30), the IC50 in assay [1] was 1400 nM; in assay [2], over 5000 nM.

Regarding `CC[C@H](C)[C@@H]1NC(=O)[C@@H]2CSSC[C@@H]3NC(=O)[C@H](C(C)C)NC(=O)[C@H](CC(C)C)NC(=O)[C@H](CCCCN)NC(=O)[C@@H]4CCCN4C(=O)[C@H](CCCNC(=N)N)NC(=O)[C@H](CSSC[C@H](NC(=O)[C@@H](N)CC(=O)O)C(=O)N[C@@H](CC(C)C)C(=O)NCC(=O)N[C@@H](Cc4ccccc4)C(=O)N[C@@H](CCSC)C(=O)N[C@@H](CCCNC(=N)N)C(=O)N[C@@H](CCCCN)C(=O)N2)NC(=O)[C@H](CSSC[C@@H](C(=O)N[C@@H](CCCCN)C(=O)N[C@@H](Cc2ccc(O)cc2)C(=O)N[C@H](C(=O)N[C@@H](Cc2ccccc2)C(N)=O)C(C)C)NC(=O)[C@H](Cc2c[nH]c4ccccc24)NC(=O)[C@H](CCCCN)NC(=O)[C@H](Cc2cnc[nH]2)NC(=O)[C@H]([C@@H](C)O)NC(=O)[C@H](CCCNC(=N)N)NC(=O)[C@H](CO)NC3=O)NC(=O)[C@H](CCCCN)NC(=O)[C@H](CC(=O)O)NC(=O)[C@H](CC(N)=O)NC(=O)[C@H](CC(=O)O)NC(=O)[C@@H]2CCCN2C1=O` (H-DCLGFMRKCIPDNDKCCRPKLVCSRTHKWCKYVF-NH2; disulfide 2-17, 9-23, 16-30), the IC50 in assay [1] is 630 nM; in assay [2] it was over 5000 nM.

Turning to `CC[C@H](C)[C@@H]1NC(=O)[C@@H]2CSSC[C@@H]3NC(=O)[C@H](CCCCN)NC(=O)[C@H](CC(C)C)NC(=O)[C@H](CC(N)=O)NC(=O)[C@@H]4CCCN4C(=O)[C@H](CCCNC(=N)N)NC(=O)[C@H](CSSC[C@H](NC(=O)[C@@H](N)CC(=O)O)C(=O)N[C@@H](CC(C)C)C(=O)NCC(=O)N[C@@H](Cc4ccccc4)C(=O)N[C@@H](CCSC)C(=O)N[C@@H](CCCNC(=N)N)C(=O)N[C@@H](CCCCN)C(=O)N2)NC(=O)[C@H](CSSC[C@@H](C(=O)N[C@@H](CCCCN)C(=O)N[C@@H](Cc2ccc(O)cc2)C(=O)N[C@H](C(=O)N[C@@H](Cc2ccccc2)C(N)=O)C(C)C)NC(=O)[C@H](Cc2c[nH]c4ccccc24)NC(=O)[C@H](CCCCN)NC(=O)[C@H](Cc2cnc[nH]2)NC(=O)[C@H]([C@@H](C)O)NC(=O)[C@H](CCCNC(=N)N)NC(=O)[C@H](CO)NC3=O)NC(=O)[C@H](CCCCN)NC(=O)[C@H](CC(=O)O)NC(=O)[C@H](CC(N)=O)NC(=O)[C@H](CC(=O)O)NC(=O)[C@@H]2CCCN2C1=O` (H-DCLGFMRKCIPDNDKCCRPNLKCSRTHKWCKYVF-NH2; disulfide 2-17, 9-23, 16-30), the IC50 is 200 nM in assay [1] and over 5000 nM in assay [2].

As for `CC[C@H](C)[C@@H]1NC(=O)[C@@H]2CSSC[C@@H]3NC(=O)[C@H](C(C)C)NC(=O)[C@H](CC(C)C)NC(=O)[C@H](CC(N)=O)NC(=O)[C@@H]4CCCN4C(=O)[C@H](CCCNC(=N)N)NC(=O)[C@H](CSSC[C@H](NC(=O)[C@@H](N)CC(=O)O)C(=O)N[C@@H](CC(C)C)C(=O)NCC(=O)N[C@@H](Cc4ccccc4)C(=O)N[C@@H](CCSC)C(=O)N[C@@H](CCCNC(=N)N)C(=O)N[C@@H](CCCCN)C(=O)N2)NC(=O)[C@H](CSSC[C@@H](C(=O)N[C@@H](CCCCN)C(=O)N[C@@H](Cc2ccc(O)cc2)C(=O)N[C@H](C(=O)N[C@@H](Cc2ccccc2)C(N)=O)C(C)C)NC(=O)[C@H](Cc2c[nH]c4ccccc24)NC(=O)[C@H](CCCCN)NC(=O)[C@H](Cc2cnc[nH]2)NC(=O)[C@H]([C@@H](C)O)NC(=O)[C@H](CCCNC(=N)N)NC(=O)[C@H](CCC(=O)O)NC3=O)NC(=O)[C@H](CCCCN)NC(=O)[C@H](CC(=O)O)NC(=O)[C@H](CC(N)=O)NC(=O)[C@H](CC(=O)O)NC(=O)[C@@H]2CCCN2C1=O` (H-DCLGFMRKCIPDNDKCCRPNLVCERTHKWCKYVF-NH2; disulfide 2-17, 9-23, 16-30), the IC50 in assay [1] and in assay [2] was over 5000 nM each time.

For the compound `CC[C@H](C)[C@@H]1NC(=O)[C@@H]2CSSC[C@@H]3NC(=O)[C@H](C(C)C)NC(=O)[C@H](CC(C)C)NC(=O)[C@H](CC(N)=O)NC(=O)[C@@H]4CCCN4C(=O)[C@H](CCCNC(=N)N)NC(=O)[C@H](CSSC[C@H](NC(=O)[C@@H](N)CC(=O)O)C(=O)N[C@@H](CC(C)C)C(=O)NCC(=O)N[C@@H](Cc4ccccc4)C(=O)N[C@@H](CCSC)C(=O)N[C@@H](CCCNC(=N)N)C(=O)N[C@@H](CCCCN)C(=O)N2)NC(=O)[C@H](CSSC[C@@H](C(=O)N[C@@H](CCCCN)C(=O)N[C@@H](Cc2ccc(O)cc2)C(=O)N[C@H](C(=O)N[C@@H](Cc2ccccc2)C(N)=O)C(C)C)NC(=O)[C@H](Cc2c[nH]c4ccccc24)NC(=O)[C@H](CCCCN)NC(=O)[C@H](Cc2c[nH]cn2)NC(=O)[C@H]([C@@H](C)O)NC(=O)[C@H](CCC(=O)O)NC(=O)[C@H](CO)NC3=O)NC(=O)[C@H](CCCCN)NC(=O)[C@H](CC(=O)O)NC(=O)[C@H](CC(N)=O)NC(=O)[C@H](CC(=O)O)NC(=O)[C@@H]2CCCN2C1=O` (H-DCLGFMRKCIPDNDKCCRPNLVCSETHKWCKYVF-NH2; disulfide 2-17, 9-23, 16-30), the IC50 in assay [1] is 720 nM; in assay [2], over 5000 nM.

As for `CC[C@H](C)[C@@H]1NC(=O)[C@@H]2CSSC[C@@H]3NC(=O)[C@H](C(C)C)NC(=O)[C@H](CC(C)C)NC(=O)[C@H](CC(N)=O)NC(=O)[C@@H]4CCCN4C(=O)[C@H](CCCNC(=N)N)NC(=O)[C@H](CSSC[C@H](NC(=O)[C@@H](N)CC(=O)O)C(=O)N[C@@H](CC(C)C)C(=O)NCC(=O)N[C@@H](Cc4ccccc4)C(=O)N[C@@H](CCSC)C(=O)N[C@@H](CCCNC(=N)N)C(=O)N[C@@H](CCCCN)C(=O)N2)NC(=O)[C@H](CSSC[C@@H](C(=O)N[C@@H](CCCCN)C(=O)N[C@@H](Cc2ccc(O)cc2)C(=O)N[C@H](C(=O)N[C@@H](Cc2ccccc2)C(N)=O)C(C)C)NC(=O)[C@H](Cc2c[nH]c4ccccc24)NC(=O)[C@H](CCCCN)NC(=O)[C@H](Cc2cnc[nH]2)NC(=O)[C@H](CCC(=O)O)NC(=O)[C@H](CCCNC(=N)N)NC(=O)[C@H](CO)NC3=O)NC(=O)[C@H](CCCCN)NC(=O)[C@H](CC(=O)O)NC(=O)[C@H](CC(N)=O)NC(=O)[C@H](CC(=O)O)NC(=O)[C@@H]2CCCN2C1=O` (H-DCLGFMRKCIPDNDKCCRPNLVCSREHKWCKYVF-NH2; disulfide 2-17, 9-23, 16-30), the IC50 is 690 nM in assay [1] and over 5000 nM in assay [2].
